Results: ChEMBL document CHEMBL3098012, “A novel tamoxifen derivative, ridaifen-F, is a nonpeptidic small-molecule proteasome inhibitor” (Eur J Med Chem, 2014)
Active and inactive are the calls of the source. The rule behind the calls is not given here. Peptide text beside a SMILES is read from it. * marks the point of attachment. Cbz = O=C(OCc1ccccc1)*

Assays:
[1] = system: HL-60; assay: Cytotoxicity against […] human HL60 cells after 48 hrs by MTT assay; assay type: functional; conditions: HL-60, 48 h
How it was run: (§1)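 HEK293 (DMEM) or HL-60 (IMDM) cells, each with 10% FBS plus penicillin/streptomycin, seeded 5×10^3 cells/well in duplicate. Exposed 48 h to compound at […]. MTT reduction read as 560/750 nm absorbance ratio after HCl/2-propanol extraction. CyT50 from inhibition curve; means of triplicate.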

[2] = molecular target: T1, Proteasome Macropain subunit MB1 (Homo sapiens, UniProt P28074); assay: Noncompetitive inhibition of chymotrypsin-like activity of human 20S proteasome beta 5 subunit assessed as hydrolysis of succinyl-LLVY-AMC fluorogenic substrate Lineweaver-Burk plot analysis
T1 sequence (P28074 whole entry): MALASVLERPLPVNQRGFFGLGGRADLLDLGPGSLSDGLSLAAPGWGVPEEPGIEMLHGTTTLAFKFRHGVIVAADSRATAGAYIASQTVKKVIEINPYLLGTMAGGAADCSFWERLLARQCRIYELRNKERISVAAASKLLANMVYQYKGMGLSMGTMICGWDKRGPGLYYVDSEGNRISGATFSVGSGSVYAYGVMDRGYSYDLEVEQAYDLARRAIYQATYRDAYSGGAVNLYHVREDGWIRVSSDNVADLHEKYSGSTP

[3] = Cytotoxicity against ER-negative HEK293 cells after 48 hrs by MTT assay; assay type: cell-based; conditions: human; how it was run: as §1
[4] = molecular target: T1, Proteasome Macropain subunit MB1; assay: Inhibition of chymotrypsin-like activity of human 20S proteasome beta 5 subunit assessed as hydrolysis of succinyl-LLVY-AMC fluorogenic substrate measured for 1 hr by fluorometric analysis
How it was run: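 Purified human 20S proteasome (0.1 µg) incubated at 37 °C with 50 µM succinyl-LLVY-AMC (CT-L) or 20 µM Z-LLE-AMC (PGPH) and compound at 0.01–10 µM in 25 mM HEPES, 0.5 mM EDTA, 0.03% SDS. IC50 taken from inhibition curve; means of three experiments.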

[5] = molecular target: T2, Proteasome Macropain subunit MB1 (Homo sapiens) (UniProt P28074); conditions: 10 to 20 uM
T2 sequence (whole entry): T1 sequence (P28074 whole entry)

[6] = molecular target: Proteasome Macropain subunit (Homo sapiens) (UniProt P49721); conditions: 10 to 20 uM
[7] = system: HeLa; assay: Cell cycle arrest in human HeLa cells assessed as accumulation at sub G1 phase at 10 uM after 24 hrs by propidium iodide staining-based flow cytometric analysis (reference value: 2.2%); assay type: functional
[8] = molecular target: T3, Proteasome component C5 (Homo sapiens) (UniProt P20618); conditions: 10 to 20 uM
T3 sequence (whole entry): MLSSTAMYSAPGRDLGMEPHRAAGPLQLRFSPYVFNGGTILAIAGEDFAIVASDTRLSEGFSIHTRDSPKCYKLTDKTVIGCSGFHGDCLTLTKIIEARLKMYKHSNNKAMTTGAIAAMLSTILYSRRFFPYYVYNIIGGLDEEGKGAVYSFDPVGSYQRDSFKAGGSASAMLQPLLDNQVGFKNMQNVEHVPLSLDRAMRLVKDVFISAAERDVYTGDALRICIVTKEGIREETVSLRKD

[9] = system: HeLa; assay: Inhibition of proteasome in human HeLa cells assessed as accumulation of ubiquitinated proteins at 10 uM after 24 hrs by Western blotting analysis; assay type: cell-based
How it was run: (§2)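 HeLa cells, 4×10^5 cells/well, treated 24 h with compound; vehicle control 0.25% DMSO. Lysed in Tris–HCl/2% SDS/glycerol buffer with protease and phosphatase inhibitors; 30 µg protein run on SDS-PAGE, PVDF blot probed with anti-ubiquitin (1:200), actin as loading reference, HRP secondary, ECL detection.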

[10] = molecular target: Proteasome Macropain subunit (Homo sapiens) (UniProt P49721); assay: Inhibition of trypsin-like activity of human 20S proteasome beta 2 subunit assessed as hydrolysis of Boc-LRR-AMC fluorogenic substrate at 10 uM measured for 1 hr by fluorometric analysis relative to control; design: scale not given: the % may be the effect or the level left
[11] = molecular target: T2, Proteasome Macropain subunit MB1 (Homo sapiens); assay: Inhibition of chymotrypsin-like activity of human 20S proteasome beta 5 subunit assessed as hydrolysis of succinyl-LLVY-AMC fluorogenic substrate at 10 uM measured for 1 hr by fluorometric analysis relative to control; design: scale not given: the % may be the effect or the level left
[12] = molecular target: T3, Proteasome component C5 (Homo sapiens); assay: Inhibition of PGPH-like activity of human 20S proteasome beta 1 subunit assessed as hydrolysis of Z-LLE-AMC fluorogenic substrate at 10 uM measured for 1 hr by fluorometric analysis relative to control; design: scale not given: the % may be the effect or the level left
[13] = molecular target: Proteasome Macropain subunit (Homo sapiens) (UniProt P49721); assay: Inhibition of biotin-labeled belactosin A binding to human 20S proteasome beta 2 subunit at 1 to 100 uM preincubated for 1 hr followed by biotin-labeled belactosin A treatment measured after 1 hr by Western blotting analysis
How it was run: (§3)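 Purified human 20S proteasomes preincubated with varying inhibitor concentrations 1 h at 37 °C, then biotin-belactosin A added at 1 μM for a further 1 h. Proteins separated by SDS-PAGE, blotted to PVDF, blocked with 5% skim milk; biotin-labeled subunits detected with streptavidin-HRP and ECL. MG132 used as control.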

[14] = molecular target: T3, Proteasome component C5 (Homo sapiens); assay: Inhibition of biotin-labeled belactosin A binding to human 20S proteasome beta 1 subunit at 1 to 100 uM preincubated for 1 hr followed by biotin-labeled belactosin A treatment measured after 1 hr by Western blotting analysis; how it was run: as §3
[15] = system: HeLa; assay: Induction of apoptosis in human HeLa cells assessed as PARP cleavage at 1 to 60 uM after 24 hrs by Western blotting analysis; assay type: functional, cell-based
How it was run: (§4)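 HeLa cells seeded 4×10^5 cells/well, incubated 24 h with varying compound concentrations; PARP cleavage detected in lysates by Western blotting.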

[16] = molecular target: T3, Proteasome component C5 (Homo sapiens); assay: Inhibition of biotin-labeled belactosin A binding to human 20S proteasome beta 1 subunit preincubated for 1 hr followed by biotin-labeled belactosin A treatment measured after 1 hr by Western blotting analysis
How it was run: (§5)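 Purified human 20S proteasome preincubated 1 h at 37 °C with varying compound levels, then biotin-belactosin A added to 1 µM for a further 1 h. Proteins separated by SDS-PAGE, blotted to PVDF, milk-blocked; biotin-labelled subunits detected with streptavidin-HRP and ECL.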

[17] = system: HeLa; assay: Induction of apoptosis in human HeLa cells assessed as PARP cleavage after 24 hrs by Western blotting analysis; assay type: functional, cell-based; how it was run: as §4
[18] = molecular target: T2, Proteasome Macropain subunit MB1 (Homo sapiens); assay: Inhibition of biotin-labeled belactosin A binding to human 20S proteasome beta 5 subunit at 1 to 100 uM preincubated for 1 hr followed by biotin-labeled belactosin A treatment measured after 1 hr by Western blotting analysis; how it was run: as §5
[19] = molecular target: T3, Proteasome component C5 (Homo sapiens); assay: Inhibition of biotin-labeled belactosin A binding to human 20S proteasome beta 1 subunit at 10 uM preincubated for 1 hr followed by biotin-labeled belactosin A treatment measured after 1 hr by Western blotting analysis; how it was run: as §5
[20] = molecular target: T2, Proteasome Macropain subunit MB1 (Homo sapiens); assay: Inhibition of biotin-labeled belactosin A binding to human 20S proteasome beta 5 subunit at 100 uM preincubated for 1 hr followed by biotin-labeled belactosin A treatment measured after 1 hr by Western blotting analysis; how it was run: as §5
[21] = system: HeLa; assay: Inhibition of proteasome in human HeLa cells assessed as accumulation of ubiquitinated proteins at 60 uM after 24 hrs by Western blotting analysis; assay type: cell-based; how it was run: as §2
[22] = system: HeLa; assay: Induction of apoptosis in human HeLa cells assessed as caspase 3 cleavage at 1 to 30 uM after 24 hrs by Western blotting analysis; assay type: functional, cell-based
[23] = species on record: Homo sapiens; assay: Inhibition of cathepsin (unknown origin) at >10 uM
[24] = system: HeLa; assay: Cell cycle arrest in human HeLa cells assessed as accumulation at sub G1 phase at 60 uM after 24 hrs by propidium iodide staining-based flow cytometric analysis (reference value: 2.2%); assay type: functional
[25] = Inhibition of chymotrypsin-like activity of Saccharomyces cerevisiae 20S proteasome beta 5 subunit
[26] = system: HeLa; assay: Inhibition of proteasome in human HeLa cells assessed as accumulation of ubiquitinated proteins at 30 uM after 24 hrs by Western blotting analysis; assay type: cell-based; how it was run: as §2
[27] = species on record: Homo sapiens; assay: Inhibition of calpain (unknown origin) at >10 uM

Proteasome Macropain subunit (Homo sapiens), sequence (P49721 whole entry): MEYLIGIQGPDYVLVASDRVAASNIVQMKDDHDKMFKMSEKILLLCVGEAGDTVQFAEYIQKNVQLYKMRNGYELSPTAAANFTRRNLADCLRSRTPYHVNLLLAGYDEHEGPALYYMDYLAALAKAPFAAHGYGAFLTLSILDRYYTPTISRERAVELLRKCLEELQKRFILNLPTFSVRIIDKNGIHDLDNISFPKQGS

Work on C(=C(c1ccc(OCCN2CCCCCC2)cc1)c1ccc(OCCN2CCCCCC2)cc1)c1ccccc1 yielded a CC50 [1] of 9.73 µM, a Ki [2] of 0.87 µM and a CC50 at 48 h [3] of 6.06 µM. For the same compound, the IC50 [4] was 0.58 µM.
With CC(C)C[C@@H](C=O)NC(=O)[C@H](CC(C)C)NC(=O)[C@H](CC(C)C)NC(=O)OCc1ccccc1 [MG-132] (Cbz-Leu-Leu-Leu-aldehyde) the inhibition [5] was “Active”, the inhibition [6] was “Active” and the Activity [7] was 5.6%. For the same compound, the inhibition [8] was “Active” and the inhibition [9] was “Active”.
Compound CC/C(=C(\c1ccccc1)c1ccc(OCCN(C)C)cc1)c1ccccc1 has an Activity [10] of 112%, an Activity [11] of 145% and an Activity [12] of 85%.
With c1ccc(Cc2ccc(OCCN3CCCCCC3)cc2)cc1 the CC50 [1] was over 30 µM, the CC50 at 48 h [3] was 27 µM and the IC50 [4] was over 10 µM. For the same compound, the inhibition [13] was “Active”, the inhibition [14] was “Active” and the Activity [15] was “inactive”.
In the case of c1ccc(C(=C(c2ccc(OCCN3CCCCCC3)cc2)c2ccc(OCCN3CCCCCC3)cc2)c2ccccc2)cc1, the CC50 [1] is reported as over 30 µM, the Ki [2] is reported as 1.1 µM and the CC50 at 48 h [3] is reported as 23.2 µM. The IC50 [4] was 1.18 µM.
With c1cc(OCCN2CCCCCC2)ccc1Cc1ccc(OCCN2CCCCCC2)cc1 the inhibition [16] was “Dose-dependent effect”, the Activity [17] was “Dose-dependent effect” and the inhibition [18] was “Active”. For the same compound, the CC50 [1] was 14.5 µM, the inhibition [19] was “Active” and the CC50 at 48 h [3] was 10.9 µM. For the same compound, the IC50 [4] was 0.67 µM, the inhibition [20] was “Active” and the inhibition [21] was “Active”.
In the case of CCC(=C(c1ccc(OCCN2CCCCCC2)cc1)c1ccc(OCCN2CCCCCC2)cc1)c1ccccc1, the inhibition [16] is reported as “Dose-dependent effect”, the Activity [17] is reported as “Dose-dependent effect” and the inhibition [18] is reported as “Active”. The CC50 [1] was 3.42 µM, the inhibition [19] was “Active” and the Activity [22] was “Active”. For the same compound, the inhibition [23] was “inactive”, the Ki [2] was 0.58 µM and the CC50 at 48 h [3] was 4.38 µM. The Activity [24] was 4.7%, the IC50 [25] was 1.8 µM and the IC50 [4] was 0.64 µM. For the same compound, the inhibition [20] was “Active”, the inhibition [26] was “Active” and the inhibition [27] was “inactive”. For the same compound, the Activity [7] was 3.4%.
With CCC(=C(c1ccc(OCCN(C)C)cc1)c1ccc(OCCN(C)C)cc1)c1ccccc1 the inhibition [23] was “inactive”, the IC50 [4] was 3.36 µM and the inhibition [27] was “inactive”.
